Consider two compounds from ChEMBL document CHEMBL4007513, “Synthesis and Biological Evaluation of the First Triple Inhibitors of Human Topoisomerase 1, Tyrosyl-DNA Phosphodiesterase 1 (Tdp1), and Tyrosyl-DNA Phosphodiesterase 2 (Tdp2)” (J Med Chem, 2017).

One data set concerns SF-539. As to the kind of experiment: Cytotoxicity against human SF539 cells after 48 hrs by SRB assay. The class given is functional. As to conditions: SF-539, 48 h. The procedure, abridged:
(§1)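 NCI-60 human cancer cell line screen. Five-concentration testing across 0.01 to 100 μM, done only for compounds selected from a one-concentration preliminary test. Read-out was GI50.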
A general note: Sulforhodamine B stains cellular protein and so reports cell mass.

Data set [1] concerns the target T1, Tyrosyl-DNA phosphodiesterase 2 (Homo sapiens, UniProt O95551).
T1 sequence (O95551 whole entry): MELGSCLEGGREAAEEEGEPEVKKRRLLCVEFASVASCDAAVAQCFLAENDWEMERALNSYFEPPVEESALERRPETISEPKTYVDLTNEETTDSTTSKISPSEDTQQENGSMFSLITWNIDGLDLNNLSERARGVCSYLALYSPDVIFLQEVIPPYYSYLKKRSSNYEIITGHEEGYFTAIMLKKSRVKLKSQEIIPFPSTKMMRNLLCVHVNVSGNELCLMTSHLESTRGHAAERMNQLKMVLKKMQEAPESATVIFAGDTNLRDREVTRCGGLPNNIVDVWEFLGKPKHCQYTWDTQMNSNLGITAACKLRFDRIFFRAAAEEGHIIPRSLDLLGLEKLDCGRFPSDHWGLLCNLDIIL
As to the kind of experiment: (§2) Inhibition of recombinant human Tdp2 assessed as decrease in alpha 32P-cordycepin-3'-labeled DNA breaks after 15 mins by PAGE analysis. The procedure, abridged: (§3)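 The substrate was the 18-mer single-stranded TY18 oligo, α32P-cordycepin-3′-labeled, at 1 nM, with 25 pM recombinant human Tdp2. Products were run on 16% denaturing PAGE.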

Data set [2] has as its target T2, DNA topoisomerase 1 (Homo sapiens) (UniProt P11387).
T2 sequence (whole entry): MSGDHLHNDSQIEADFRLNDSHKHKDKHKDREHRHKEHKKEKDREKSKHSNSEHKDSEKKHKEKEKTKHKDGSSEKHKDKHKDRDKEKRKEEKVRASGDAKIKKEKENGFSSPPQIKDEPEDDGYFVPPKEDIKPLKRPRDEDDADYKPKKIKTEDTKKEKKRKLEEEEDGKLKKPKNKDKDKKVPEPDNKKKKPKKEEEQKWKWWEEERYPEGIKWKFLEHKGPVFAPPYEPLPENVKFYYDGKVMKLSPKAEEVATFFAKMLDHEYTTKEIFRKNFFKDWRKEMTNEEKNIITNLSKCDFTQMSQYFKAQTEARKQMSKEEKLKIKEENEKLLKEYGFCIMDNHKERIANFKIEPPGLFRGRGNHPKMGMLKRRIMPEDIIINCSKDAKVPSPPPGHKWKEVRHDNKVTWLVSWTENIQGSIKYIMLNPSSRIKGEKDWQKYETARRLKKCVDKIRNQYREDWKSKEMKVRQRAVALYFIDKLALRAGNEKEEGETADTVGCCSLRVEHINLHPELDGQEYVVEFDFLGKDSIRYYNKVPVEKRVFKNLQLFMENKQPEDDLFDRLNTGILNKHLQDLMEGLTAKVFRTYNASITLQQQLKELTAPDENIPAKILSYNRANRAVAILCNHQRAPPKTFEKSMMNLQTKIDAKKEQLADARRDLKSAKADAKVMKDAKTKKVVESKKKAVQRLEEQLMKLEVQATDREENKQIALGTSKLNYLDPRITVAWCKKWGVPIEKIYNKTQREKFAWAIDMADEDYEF
Description: Inhibition of recombinant Top1 (unknown origin) assessed as increase in [32P]-DNA breaks at 1 uM after 20 mins by PAGE analysis. In outline: (§4)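 The substrate was a 3′-32P 117-bp oligonucleotide holding Top1 cleavage sites, at about 2 nM, with recombinant Top1. Compounds were tested at 0.1, 1.0, 10 and 100 μM. Reactions were stopped with 0.5% SDS and run on 20% denaturing PAGE.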

For data set [3], the target named is Tyrosyl-DNA phosphodiesterase 1 (Homo sapiens, UniProt Q9NUW8). As to the kind of experiment: Inhibition of recombinant Tdp1 (unknown origin) assessed as decrease in hydrolysis of phosphodiester linkage between tyrosine residue and the 3' end of 5'-[32P]-DNA after 15 mins by PAGE analysis. In outline: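 The substrate was 5′-32P single-stranded oligo N14Y carrying a 3′-phosphotyrosine, at 1 nM, with 10 pM recombinant Tdp1. Products were run on 16% denaturing PAGE with phosphorimaging.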
Chain of Tyrosyl-DNA phosphodiesterase 1 (Q9NUW8 whole entry): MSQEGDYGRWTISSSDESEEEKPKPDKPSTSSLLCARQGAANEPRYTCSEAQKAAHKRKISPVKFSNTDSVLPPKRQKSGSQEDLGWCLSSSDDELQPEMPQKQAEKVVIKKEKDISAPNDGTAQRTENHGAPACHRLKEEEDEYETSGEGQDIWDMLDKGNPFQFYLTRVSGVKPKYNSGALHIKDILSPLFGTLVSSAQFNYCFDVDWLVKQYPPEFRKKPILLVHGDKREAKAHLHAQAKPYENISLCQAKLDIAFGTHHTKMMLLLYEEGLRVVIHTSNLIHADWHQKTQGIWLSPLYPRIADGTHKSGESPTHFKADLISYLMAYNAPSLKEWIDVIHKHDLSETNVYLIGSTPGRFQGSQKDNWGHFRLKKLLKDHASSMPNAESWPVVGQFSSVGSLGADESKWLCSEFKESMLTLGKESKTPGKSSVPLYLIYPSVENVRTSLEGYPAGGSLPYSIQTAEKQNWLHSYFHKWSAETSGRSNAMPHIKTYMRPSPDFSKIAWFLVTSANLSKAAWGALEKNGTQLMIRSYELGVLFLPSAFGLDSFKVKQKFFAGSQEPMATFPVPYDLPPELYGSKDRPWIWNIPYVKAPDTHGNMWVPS

The next data set deals with UACC-62. As to the kind of experiment: Cytotoxicity against human UACC62 cells after 48 hrs by SRB assay. The class given is functional. As to conditions: UACC-62, 48 h. The procedure, abridged:
as §1

Data set [4] deals with T2, DNA topoisomerase 1 (Homo sapiens). Description: Poison activity at recombinant Top1 (unknown origin) assessed as inhibition of [32P]-DNA religation in drug-DNA-Top1 ternary complex at 0.1 to 10 uM after 20 mins by PAGE analysis. In outline:
as §4

The subject of the next data set is SN12C. As to the kind of experiment: Cytotoxicity against human SN12C cells after 48 hrs by SRB assay. The data set is classed as functional. In outline: as §1
A further data set has as its system HOP-62. Description: Cytotoxicity against human HOP62 cells after 48 hrs by SRB assay. The data set is classed as functional. As to conditions: HOP-62, 48 h. In outline:
as §1

Another data set relates to PBMC. As to the kind of experiment: Induction of DNA damage in human PBMC assessed as formation of gamma-H2AX foci at 100 to 1000 nM after 2 hrs by DAPI staining-based confocal microscopy. The data set is classed as cell-based. As to conditions: 1 µM. In outline: (§5)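 Freshly purified human PBMCs (from healthy donors) or CCRF-CEM leukemia cells were used at 2 mil/mL in RPMI 1640 with 10% FBS, penicillin and streptomycin. Cells were dosed at 100 nM and 1 μM for 2 h at 37 °C. They were then fixed in 2% paraformaldehyde, cytospun and blocked in 5% BSA. Staining used anti-γ-H2AX with an Alexa 488 secondary and DAPI, and foci were imaged by confocal microscopy.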

The test system of the next data set is MCF7. As to the kind of experiment: Cytotoxicity against human MCF7 cells after 48 hrs by SRB assay. The data set is classed as functional. As to conditions: MCF7, 48 h. The procedure, abridged: as §1
Data set [5] concerns the target T3, Tyrosyl-DNA phosphodiesterase 2 (Homo sapiens) (UniProt O95551).
T3 sequence (whole entry): T1 sequence (O95551 whole entry)
Described as §2. The procedure, abridged:
as §3

The subject of another data set is CCRF-CEM. As to the kind of experiment: Induction of DNA damage in human CCRF-CEM cells assessed as formation of gamma-H2AX foci at 100 to 1000 nM after 2 hrs by DAPI staining-based confocal microscopy. The class given is functional, cell-based. The procedure, abridged: as §5
The next data set concerns OVCAR-3. As to the kind of experiment: Cytotoxicity against human OVCAR3 cells after 48 hrs by SRB assay. As to conditions: OVCAR-3, 48 h. The class given is functional. The procedure, abridged: as §1
Data set [6] has as its target T2, DNA topoisomerase 1 (Homo sapiens). As to the kind of experiment: Inhibition of recombinant Top1 (unknown origin) assessed as increase in [32P]-DNA breaks at 0.1 to 100 uM after 20 mins by PAGE analysis. In outline: as §4
For data set [7] the target is unchanged. As to the kind of experiment: Suppressor activity at recombinant Top1 (unknown origin) assessed as decrease in [32P]-DNA breaks at 100 uM after 20 mins by PAGE analysis. In outline: as §4

SMILES strings stand for the structures. pIC50: −log10 of the molar value. The source made the active and inactive calls. The rule behind the calls is not given here.

Consider `COc1cc2c3c(n(CCCNCCO)c(=O)c2cc1OC)-c1cc2c(cc1C3=O)OCO2` [LMP-744], for which, in the data set on SF-539, it took 40 nM to inhibit growth by half (GI50). Further, the figures for the pIC50 in data set [1] and in data set [3] were 4.92 to 6.00 and 3.95 to 4.92, respectively. In addition, the inhibition result in [2] is “Active”.

`COc1cnc2c(c1)C(=O)c1c-2n(CCCNC2=NCCS2)c(=O)c2cc([N+](=O)[O-])ccc12`: the GI50 in the data set with UACC-62 was less than 10 nM; with SN12C, less than 10 nM; with HOP-62, 14 nM; in the data set with MCF7, less than 10 nM; in the data set on SF-539, 36 nM; with OVCAR-3, 137 nM. The result (in [4]; with CCRF-CEM; in data set [7]) was Active. For the same compound, in the data set with PBMC, the Activity entry is recorded as “Non-Toxic”. Besides, the pIC50 in data set [1] is 4.43 to 4.92; in data set [3], 4.92 to 6.00. Besides, the inhibition entry in [5] and in [3] was “Dose-dependent effect” each time. In addition, in data set [6], the inhibition entry is “Active”.

The term GI50 denotes the concentration giving 50% growth inhibition. A lower GI50 goes with greater sensitivity of the cells. By pIC50 is commonly meant −log10 of the IC50, conventionally taken in molar units.
